Test results: ChEMBL document CHEMBL4364314, “Design, synthesis and biological evaluation of 6-deoxy O-spiroketal C-arylglucosides as novel renal sodium-dependent glucose cotransporter 2 (SGLT2) inhibitors for the treatment of type 2 diabetes” (Eur J Med Chem, 2019)

Tests used:
[1] = Cmax in mouse at 10 mg/kg, po administered as single dose; type: ADME, organism-based; design: dose 10 mg/kg, route oral; conditions: in vivo
Method in brief: (§1)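 Mouse pharmacokinetics after a single intravenous dose of 2 mg/kg or a single oral dose of 10 mg/kg. Plasma parameters derived for each route; oral bioavailability calculated by comparing the two routes.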

[2] = Tmax in mouse at 10 mg/kg, po administered as single dose; type: ADME, organism-based; conditions: in vivo; method in brief: as §1
[3] = target: T1, Sodium/glucose cotransporter 1 (Homo sapiens, UniProt P13866); assay: Inhibition of human full length SGLT1 expressed in NIH3T3 cells measured after 1 hr in presence of [14C]-methyl-alpha -D-glucopyranoside by scintillation counter method; type: cell-based
T1 sequence (P13866 whole entry): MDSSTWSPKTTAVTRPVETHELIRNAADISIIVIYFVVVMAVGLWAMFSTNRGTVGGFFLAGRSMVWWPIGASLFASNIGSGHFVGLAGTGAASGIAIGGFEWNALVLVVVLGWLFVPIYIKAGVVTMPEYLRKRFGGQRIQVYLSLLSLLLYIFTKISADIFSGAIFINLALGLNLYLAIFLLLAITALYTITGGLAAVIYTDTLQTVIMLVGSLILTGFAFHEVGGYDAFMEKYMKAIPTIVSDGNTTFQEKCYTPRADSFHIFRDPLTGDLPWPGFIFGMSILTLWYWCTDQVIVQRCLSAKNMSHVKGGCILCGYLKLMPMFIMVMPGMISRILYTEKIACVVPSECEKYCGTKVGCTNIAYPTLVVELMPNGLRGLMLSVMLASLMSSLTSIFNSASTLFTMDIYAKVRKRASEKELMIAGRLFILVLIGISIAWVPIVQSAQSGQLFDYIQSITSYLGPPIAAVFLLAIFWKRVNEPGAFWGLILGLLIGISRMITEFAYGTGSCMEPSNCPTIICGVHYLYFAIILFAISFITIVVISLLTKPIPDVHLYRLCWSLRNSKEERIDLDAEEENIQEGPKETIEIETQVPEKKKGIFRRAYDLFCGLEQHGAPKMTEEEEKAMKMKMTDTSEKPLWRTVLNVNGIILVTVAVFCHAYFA
Method in brief: (§2)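 Stable NIH3T3 lines from retroviral transduction of full-length hSGLT1 or hSGLT2 (pBABE-puro, 8 µg/mL polybrene, puromycin 2 µg/mL selection for 2 weeks). Cells plated 2 days ahead, 2 mmol/L sodium butyrate added day 2. Read by scintillation counting. Compound-free buffer served as negative control, sodium-free N-methyl-glucamine buffer as blank.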

[4] = tested on: Rattus norvegicus; assay: Effect on urine glucose excretion in Sprague-Dawley rat 1 mg/kg, po administered as single dose measured after 24 hrs assessed per 100 grams (reference value: 0.51 +/- 0.40 mg); type: functional
[5] = Oral bioavailability in mouse at 10 mg/kg administered as single dose; type: ADME, organism-based; conditions: in vivo; method in brief: as §1
[6] = AUClast in mouse at 2 mg/kg, iv administered as single dose; type: ADME, organism-based; design: dose 2 mg/kg, route intravenous, time 0 - last; conditions: in vivo; method in brief: as §1
[7] = Volume of distribution at steady state in mouse at 2 mg/kg, iv administered as single dose; type: ADME, organism-based; conditions: in vivo, read-out: Vdss; method in brief: as §1
[8] = species on record: Homo sapiens; assay: Selectivity ratio of IC50 for human full length SGLT1 to IC50 for human full length SGLT2
Method in brief: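 Ratio of IC50 at hSGLT1 to IC50 at hSGLT2, both from the [14C]methyl-α-D-glucopyranoside uptake assay in stably transfected NIH3T3 cells.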

[9] = AUCinfinity in mouse at 10 mg/kg, po administered as single dose; type: ADME, organism-based; design: dose 10 mg/kg, time infinity, route oral; conditions: in vivo; method in brief: as §1
[10] = Half-life in mouse at 10 mg/kg, po administered as single dose; type: ADME, organism-based; conditions: in vivo; method in brief: as §1
[11] = tested on: Mus musculus; assay: Effect on urine glucose concentration in C57BL/6J mouse at 1 mg/kg, po administered as single dose measured after 24 hrs by glucose oxidase method (reference value: 0.74 +/- 0.14 mmol/L); type: functional
[12] = AUClast in mouse at 10 mg/kg, po administered as single dose; type: ADME, organism-based; design: dose 10 mg/kg, time 0 - last, route oral; conditions: in vivo; method in brief: as §1
[13] = tested on: Rattus norvegicus; assay: Effect on urine glucose concentration in Sprague-Dawley rat at 1 mg/kg, po administered as single dose measured after 24 hrs by glucose oxidase method (reference value: 0.28 +/- 0.16 mmol/L); type: functional
[14] = tested on: Mus musculus; assay: Hypoglycemic activity in orally dosed C57BL/6J mouse assessed as glucose tolerance improvement administered as single dose measured after 120 mins post glucose challenge by OGTT; type: functional, organism-based
Method in brief: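 Male mice fasted overnight (14 h), then gavaged with 1 or 3 mg/kg or vehicle (0.9% NaCl, 0.5% methyl cellulose); n = 8. Glucose 3 g/kg given by gavage 2 h later. Blood glucose taken at -120, 0, 15, 30, 60, 90 and 120 min. AUC0-2 h by trapezoidal rule; t-test against vehicle.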

[15] = Mean residence time infinity in mouse at 2 mg/kg, iv administered as single dose; type: ADME, organism-based; conditions: in vivo; method in brief: as §1
[16] = tested on: Mus musculus; assay: Effect on urine glucose excretion in C57BL/6J mouse at 1 mg/kg, po administered as single dose measured after 24 hrs assessed per 100 grams (reference value: 0.84 +/- 0.40 mg ); type: functional
[17] = tested on: Mus musculus; assay: Effect on urinary volume in C57BL/6J mouse at 1 mg/kg, po administered as single dose measured after 24 hrs (reference value: 1.24 +/- 0.45 mL); type: ADME, organism-based; conditions: in vivo
[18] = tested on: Rattus norvegicus; assay: Effect on urinary volume in Sprague-Dawley rat at 1 mg/kg, po administered as single dose measured after 24 hrs (reference value: 24.17 +/- 7.11 mL); type: ADME, organism-based; conditions: in vivo
[19] = Half-life in mouse at 2 mg/kg, iv administered as single dose; type: ADME, organism-based; conditions: in vivo; method in brief: as §1
[20] = Clearance in mouse at 2 mg/kg, iv administered as single dose; type: ADME, organism-based; conditions: in vivo; method in brief: as §1
[21] = Mean residence time infinity in mouse at 10 mg/kg, po administered as single dose; type: ADME, organism-based; conditions: in vivo; method in brief: as §1
[22] = AUCinfinity in mouse at 2 mg/kg, iv administered as single dose; type: ADME, organism-based; design: dose 2 mg/kg, route intravenous, time infinity; conditions: in vivo; method in brief: as §1
[23] = target: T2, Sodium/glucose cotransporter 2 (Homo sapiens, UniProt P31639); assay: Inhibition of human full length SGLT2 expressed in NIH3T3 cells measured after 1 hr in presence of [14C]-methyl-alpha -D-glucopyranoside by scintillation counter method; type: cell-based; method in brief: as §2
T2 sequence (P31639 whole entry): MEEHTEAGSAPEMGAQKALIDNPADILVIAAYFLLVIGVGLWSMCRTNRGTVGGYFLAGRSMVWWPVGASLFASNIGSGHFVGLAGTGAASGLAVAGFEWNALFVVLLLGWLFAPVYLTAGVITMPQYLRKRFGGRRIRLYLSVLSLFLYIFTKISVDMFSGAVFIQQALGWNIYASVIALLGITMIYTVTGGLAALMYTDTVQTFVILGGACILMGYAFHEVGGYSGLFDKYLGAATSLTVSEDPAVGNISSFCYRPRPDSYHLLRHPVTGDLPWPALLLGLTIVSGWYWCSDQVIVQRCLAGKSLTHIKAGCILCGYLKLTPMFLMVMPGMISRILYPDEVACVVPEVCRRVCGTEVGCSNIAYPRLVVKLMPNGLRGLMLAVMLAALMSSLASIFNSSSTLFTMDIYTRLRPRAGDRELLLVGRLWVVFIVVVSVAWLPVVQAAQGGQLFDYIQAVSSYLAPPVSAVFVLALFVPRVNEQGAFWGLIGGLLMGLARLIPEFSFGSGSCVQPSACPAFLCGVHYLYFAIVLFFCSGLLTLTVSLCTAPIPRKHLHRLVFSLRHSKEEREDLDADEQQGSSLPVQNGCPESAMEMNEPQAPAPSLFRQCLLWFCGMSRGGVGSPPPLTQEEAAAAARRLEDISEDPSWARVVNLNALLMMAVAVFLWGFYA

Cmax [1]: 0.74 µg/mL
Tmax [2]: 0.33 h
IC50 [3]: 1 µM
bioavailability [5]: 53.4%
AUC(0-t) [6]: 1.13 µg·h/mL
Vd [7]: 10.1 L/kg
Ratio IC50 [8]: 216
AUC(0-inf) [9]: 5.58 µg·h/mL
half-life [10]: 5.95 h
AUC(0-t) [12]: 3.01 µg·h/mL
MRT inf [15]: 13.1 h
Activity [17]: 1.21 mL
Activity [18]: 24.67 mL
half-life [19]: 10.8 h
clearance [20]: 1.19 L/h/kg
MRT inf [21]: 8.9 h
AUC(0-inf) [22]: 2.32 µg·h/mL
IC50 [23]: 0.0045 µM
SMILES: CCc1ccc(Cc2cc3c(cc2C)CO[C@]32O[C@H](C)[C@@H](O)[C@H](O)[C@H]2O)s1
Activity [4]: 134.23 mg
Activity [11]: 92.99 mmol/L
Activity [13]: 93.8 mmol/L
Activity [14]: Dose-dependent effect
Activity [16]: 110.53 mg
